Reference: ChEMBL document CHEMBL2046278, “Development and evaluation of multifunctional agents for potential treatment of Alzheimer's disease: application to a pyrimidine-2,4-diamine template” (Bioorg Med Chem Lett, 2012)
Active and inactive are the calls of the source. The rule behind the calls is not given here. Peptide text beside a SMILES is read from it. * marks the point of attachment. Cbz = O=C(OCc1ccccc1)*

target: T1, Beta-secretase 1 (Homo sapiens, UniProt P56817); assay: Inhibition of BACE1 at 10 uM; conditions: not given
T1 sequence (P56817 whole entry): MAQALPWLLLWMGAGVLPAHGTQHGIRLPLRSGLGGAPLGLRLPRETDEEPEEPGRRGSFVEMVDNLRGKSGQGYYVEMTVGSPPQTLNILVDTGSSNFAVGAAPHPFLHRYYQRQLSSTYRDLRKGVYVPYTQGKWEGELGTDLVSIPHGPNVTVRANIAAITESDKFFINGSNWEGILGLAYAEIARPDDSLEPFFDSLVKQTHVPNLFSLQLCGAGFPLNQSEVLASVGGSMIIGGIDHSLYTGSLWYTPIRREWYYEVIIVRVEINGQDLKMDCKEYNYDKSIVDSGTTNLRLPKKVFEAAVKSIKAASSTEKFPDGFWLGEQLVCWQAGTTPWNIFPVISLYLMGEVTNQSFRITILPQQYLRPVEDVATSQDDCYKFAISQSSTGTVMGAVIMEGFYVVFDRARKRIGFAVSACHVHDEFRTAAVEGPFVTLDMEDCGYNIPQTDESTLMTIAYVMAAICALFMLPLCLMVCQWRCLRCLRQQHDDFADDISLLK

First: Brc1ccc(CNc2ccnc(NC3CCN(Cc4ccccc4)CC3)n2)cc1
Second: COc1ccc(CNc2ccnc(NC3CCN(Cc4ccccc4)CC3)n2)cc1OC
The inhibition of the first is lower: 33% for the first, 34% for the second.

system: not listed separately; assay: Selectivity ratio of IC50 for human AChE to IC50 for equine BuChE; conditions: not given

`Clc1cccc(CNc2ccnc(NC3CCN(Cc4ccccc4)CC3)n2)c1` and `Clc1ccc(CNc2ccnc(NC3CCN(Cc4ccccc4)CC3)n2)cc1` are the same in Ratio IC50: 3.1 for the first, 3.1 for the second.

First: Clc1ccccc1CNc1ccnc(NC2CCN(Cc3ccccc3)CC2)n1
Second: Brc1ccc(CNc2ccnc(NC3CCN(Cc4ccccc4)CC3)n2)cc1
The Ratio IC50 of the first is higher: 3.2 for the first, 2.4 for the second.

Compared with `c1ccc(CN2CCC(Nc3nccc(NCc4ccc5c(c4)OCO5)n3)CC2)cc1`, `Cc1ccc(CNc2ccnc(NC3CCN(Cc4ccccc4)CC3)n2)cc1` is higher in Ratio IC50: 3.2 for the first, 5.2 for the second.

Compared with `COc1cc(CNc2ccnc(NC3CCN(Cc4ccccc4)CC3)n2)cc(OC)c1OC`, `COc1ccc(CNc2ccnc(NC3CCN(Cc4ccccc4)CC3)n2)cc1OC` is lower in Ratio IC50: 1.3 for the first, 0.9 for the second.

Going from `COc1ccc(CNc2ccnc(NC3CCN(Cc4ccccc4)CC3)n2)cc1` to `Fc1ccc(CNc2ccnc(NC3CCN(Cc4ccccc4)CC3)n2)cc1`, the Ratio IC50 rises from 1.9 to 3.5.

system: not listed separately; assay: Cytotoxicity against human SH-SY5Y cells assessed as cell viability at 40 uM after 24 hrs by MTT assay; format: cell-based; conditions: read-out: Activity

`COc1ccc(CNc2ccnc(NC3CCN(Cc4ccccc4)CC3)n2)cc1OC` showed a viability at 24 h, 40 µM of 81%.

target: Cholinesterase (Equus caballus, UniProt P81908); assay: Inhibition of equine BuChE using butyrylthiocholine iodide as substrate after 5 mins by DTNB method; conditions: not given
Sequence (P81908 whole entry): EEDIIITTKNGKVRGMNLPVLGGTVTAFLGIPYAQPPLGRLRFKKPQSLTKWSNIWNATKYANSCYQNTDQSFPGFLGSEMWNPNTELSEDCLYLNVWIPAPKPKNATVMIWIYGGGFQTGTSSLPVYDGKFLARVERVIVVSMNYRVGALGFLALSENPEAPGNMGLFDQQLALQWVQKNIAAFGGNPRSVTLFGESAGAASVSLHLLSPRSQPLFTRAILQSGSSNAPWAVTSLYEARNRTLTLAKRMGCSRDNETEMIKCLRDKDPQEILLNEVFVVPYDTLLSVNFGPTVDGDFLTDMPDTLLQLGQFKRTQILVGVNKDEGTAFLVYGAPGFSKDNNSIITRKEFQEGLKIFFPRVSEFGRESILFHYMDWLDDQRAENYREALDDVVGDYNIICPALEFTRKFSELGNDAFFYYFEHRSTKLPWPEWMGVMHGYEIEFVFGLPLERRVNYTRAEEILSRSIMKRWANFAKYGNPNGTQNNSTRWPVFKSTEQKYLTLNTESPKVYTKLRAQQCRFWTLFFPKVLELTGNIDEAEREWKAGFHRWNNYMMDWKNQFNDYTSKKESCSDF

`Clc1cccc(CNc2ccnc(NC3CCN(Cc4ccccc4)CC3)n2)c1` and `Clc1ccc(CNc2ccnc(NC3CCN(Cc4ccccc4)CC3)n2)cc1` are within 1.5-fold of each other in IC50: 2.5 µM for the first, 2.8 µM for the second.

First: Clc1ccccc1CNc1ccnc(NC2CCN(Cc3ccccc3)CC2)n1
Second: Brc1ccc(CNc2ccnc(NC3CCN(Cc4ccccc4)CC3)n2)cc1
The IC50 of the first is 1.7-fold lower: 2.4 µM for the first, 4.1 µM for the second. The first is the more potent here.

First: c1ccc(CN2CCC(Nc3nccc(NCc4ccc5c(c4)OCO5)n3)CC2)cc1
Second: Cc1ccc(CNc2ccnc(NC3CCN(Cc4ccccc4)CC3)n2)cc1
The IC50 of the first is 1.6-fold higher: 3.9 µM for the first, 2.5 µM for the second. The second is the more potent here.

`COc1cc(CNc2ccnc(NC3CCN(Cc4ccccc4)CC3)n2)cc(OC)c1OC` and `COc1ccc(CNc2ccnc(NC3CCN(Cc4ccccc4)CC3)n2)cc1OC` are within 1.5-fold of each other in IC50: 7.7 µM for the first, 11.4 µM for the second.

Going from `COc1ccc(CNc2ccnc(NC3CCN(Cc4ccccc4)CC3)n2)cc1` to `Fc1ccc(CNc2ccnc(NC3CCN(Cc4ccccc4)CC3)n2)cc1`, the IC50 falls from 4.9 µM to 2.2 µM (2.2-fold). The second is the more potent here.

target: Acetylcholinesterase (Homo sapiens, UniProt P22303); assay: Inhibition of human AChE using acetylthiocholine iodide as substrate after 5 mins by DTNB method; conditions: not given
Sequence (P22303 whole entry): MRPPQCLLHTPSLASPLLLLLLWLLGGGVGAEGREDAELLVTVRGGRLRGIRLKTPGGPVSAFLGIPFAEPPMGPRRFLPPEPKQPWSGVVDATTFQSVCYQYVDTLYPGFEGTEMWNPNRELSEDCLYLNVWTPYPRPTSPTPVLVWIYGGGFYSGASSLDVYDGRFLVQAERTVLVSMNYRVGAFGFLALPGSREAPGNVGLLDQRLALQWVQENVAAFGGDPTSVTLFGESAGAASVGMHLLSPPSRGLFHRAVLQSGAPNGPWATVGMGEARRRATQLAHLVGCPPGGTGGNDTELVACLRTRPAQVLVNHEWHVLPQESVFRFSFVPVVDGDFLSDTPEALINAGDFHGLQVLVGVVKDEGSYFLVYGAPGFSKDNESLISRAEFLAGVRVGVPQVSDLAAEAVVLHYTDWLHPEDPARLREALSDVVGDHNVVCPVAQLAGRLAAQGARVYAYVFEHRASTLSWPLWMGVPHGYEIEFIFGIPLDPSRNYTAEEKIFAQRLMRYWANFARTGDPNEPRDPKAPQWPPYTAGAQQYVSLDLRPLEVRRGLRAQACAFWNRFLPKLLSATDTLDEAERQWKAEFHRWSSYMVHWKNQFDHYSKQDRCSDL

`Clc1cccc(CNc2ccnc(NC3CCN(Cc4ccccc4)CC3)n2)c1` and `Clc1ccc(CNc2ccnc(NC3CCN(Cc4ccccc4)CC3)n2)cc1` are within 1.5-fold of each other in IC50: 7.7 µM for the first, 8.8 µM for the second.

`Clc1ccccc1CNc1ccnc(NC2CCN(Cc3ccccc3)CC2)n1` and `Brc1ccc(CNc2ccnc(NC3CCN(Cc4ccccc4)CC3)n2)cc1` are within 1.5-fold of each other in IC50: 7.7 µM for the first, 9.9 µM for the second.

`c1ccc(CN2CCC(Nc3nccc(NCc4ccc5c(c4)OCO5)n3)CC2)cc1` and `Cc1ccc(CNc2ccnc(NC3CCN(Cc4ccccc4)CC3)n2)cc1` are within 1.5-fold of each other in IC50: 12.6 µM for the first, 12.9 µM for the second.

`COc1cc(CNc2ccnc(NC3CCN(Cc4ccccc4)CC3)n2)cc(OC)c1OC` and `COc1ccc(CNc2ccnc(NC3CCN(Cc4ccccc4)CC3)n2)cc1OC` are within 1.5-fold of each other in IC50: 10.3 µM for the first, 9.9 µM for the second.

`COc1ccc(CNc2ccnc(NC3CCN(Cc4ccccc4)CC3)n2)cc1` and `Fc1ccc(CNc2ccnc(NC3CCN(Cc4ccccc4)CC3)n2)cc1` are within 1.5-fold of each other in IC50: 9.4 µM for the first, 7.7 µM for the second.

system: not listed separately; assay: Inhibition of amyloid beta (1 to 40) fibril formation at 10 uM coincubated with amyloid beta (1 to 40) peptide after 72 hrs by transmission electron microscopic analysis; conditions: not given

For `COc1ccc2c3c1O[C@H]1C[C@@H](O)C=C[C@@]31CCN(C)C2`, the inhibition was “Active”.
With `Brc1ccc(CNc2ccnc(NC3CCN(Cc4ccccc4)CC3)n2)cc1` the inhibition was “Active”.
With `Clc1ccc(CNc2ccnc(NC3CCN(Cc4ccccc4)CC3)n2)cc1` the inhibition was “Active”.

target: T1, Beta-secretase 1; assay: Inhibition of BACE1; conditions: not given

First: Clc1cccc(CNc2ccnc(NC3CCN(Cc4ccccc4)CC3)n2)c1
Second: Clc1ccc(CNc2ccnc(NC3CCN(Cc4ccccc4)CC3)n2)cc1
The IC50 of the first is 5.3-fold lower: 600 nM for the first, 3200 nM for the second. The first is the more potent here.

First: Clc1ccccc1CNc1ccnc(NC2CCN(Cc3ccccc3)CC2)n1
Second: Cc1ccc(CNc2ccnc(NC3CCN(Cc4ccccc4)CC3)n2)cc1
The IC50 of the first is 6.5-fold lower: 1700 nM for the first, 11100 nM for the second.

Compared with `c1ccc(CN2CCC(Nc3nccc(NCc4ccc5c(c4)OCO5)n3)CC2)cc1`, `Fc1ccc(CNc2ccnc(NC3CCN(Cc4ccccc4)CC3)n2)cc1` is 2-fold lower in IC50: 1400 nM for the first, 700 nM for the second. The second is the more potent here.

First: COc1cc(CNc2ccnc(NC3CCN(Cc4ccccc4)CC3)n2)cc(OC)c1OC
Second: COc1ccc(CNc2ccnc(NC3CCN(Cc4ccccc4)CC3)n2)cc1
The IC50 of the first is 15-fold higher: 8900 nM for the first, 600 nM for the second. The second is the more potent here.

Work on `CC(C)C[C@@H](C=O)NC(=O)[C@H](CC(C)C)NC(=O)[C@@H](NC(=O)OCc1ccccc1)C(C)C` (Cbz-Val-Leu-Leu-aldehyde) yielded an IC50 of 14000 nM.

system: not listed separately; assay: Induction of disassembly of preformed amyloid beta (1 to 40) fibrils assessed as disaggregated fibrils at 10 uM after 3 days by transmission electron microscopic analysis; conditions: not given
How it was run: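 Aβ1-40 fibrils were preformed over a three-day pre-fibrillization period. Compound was then incubated with the fibrils at 10 μM, and fibril morphology and disassembly were examined by transmission electron microscopy.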

In the case of `Brc1ccc(CNc2ccnc(NC3CCN(Cc4ccccc4)CC3)n2)cc1`, the inhibition is reported as “Active”.
For `Clc1ccc(CNc2ccnc(NC3CCN(Cc4ccccc4)CC3)n2)cc1`, the inhibition was “Active”.

system: not listed separately; assay: Inhibition of self-induced amyloid beta (1 to 40) aggregation at 100 uM after 24 hrs by thioflavin T-based fluorescence analysis; conditions: not given
How it was run: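 Aβ1-40 peptide aggregating on its own, without hAChE, with test compound at 100 μM. Aggregation read by thioflavin T fluorescence and expressed as % inhibition. Reported as the mean of two separate experiments (n = 4), with deviation from the mean under 10% of the mean value.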

First: Clc1cccc(CNc2ccnc(NC3CCN(Cc4ccccc4)CC3)n2)c1
Second: Clc1ccc(CNc2ccnc(NC3CCN(Cc4ccccc4)CC3)n2)cc1
The inhibition of the first is lower: 39.9% for the first, 42.6% for the second.

First: Clc1ccccc1CNc1ccnc(NC2CCN(Cc3ccccc3)CC2)n1
Second: Brc1ccc(CNc2ccnc(NC3CCN(Cc4ccccc4)CC3)n2)cc1
The inhibition of the first is lower: 42.2% for the first, 48.4% for the second.

Compared with `c1ccc(CN2CCC(Nc3nccc(NCc4ccc5c(c4)OCO5)n3)CC2)cc1`, `Cc1ccc(CNc2ccnc(NC3CCN(Cc4ccccc4)CC3)n2)cc1` is higher in inhibition: 18.6% for the first, 21.9% for the second.

Going from `COc1ccc2c3c1O[C@H]1C[C@@H](O)C=C[C@@]31CCN(C)C2` to `COc1ccc(CNc2ccnc(NC3CCN(Cc4ccccc4)CC3)n2)cc1OC`, the inhibition falls from 48% to 17.4%.

Going from `COc1ccc(CNc2ccnc(NC3CCN(Cc4ccccc4)CC3)n2)cc1` to `Fc1ccc(CNc2ccnc(NC3CCN(Cc4ccccc4)CC3)n2)cc1`, the inhibition rises from 18.2% to 29.8%.

For `COc1cc(CNc2ccnc(NC3CCN(Cc4ccccc4)CC3)n2)cc(OC)c1OC`, the inhibition was “inactive”.
